Legend:
[1] = folding enthalpy; higher = less favourable; fluorescence melt of hairpins on a sequencing array, two-state fit; conditions: sodium 0.088 M
Procedure, shortened: (§1)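 Two-state fits, bootstrapped, provided melting temperature and folding enthalpy from Cy3 fluorescence normalised to pre-quench Cy3 and to control constructs. Library hairpins with annealed Cy3 and quencher oligos were imaged on a sequenced MiSeq flow cell in 50 mM Na-HEPES pH 8.0, 25 mM NaCl, at 2.5 °C intervals up to 60 °C. Four replicates were combined with inverse-variance weighting. A 9.35 °C upward shift was applied to fitted temperatures to match UV melts.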

[2] = melting temperature; fluorescence melt of hairpins on a sequencing array, two-state fit, raised by 9.35 °C to match UV melts; conditions: sodium 0.088 M
Procedure, shortened: as §1

Sequence | folding enthalpy [1] [kcal/mol] | Tm [2] [°C]
GGGTGCGAAAGCACACCC ((((((....)))..))) | -10.4 | 58.3
GATCTCGCTCGAGATC ((((((....)))))) | -44.8 | 57.5
GGGAGGCGAAAGCCACCC (((.(((....))).))) | -25.1 | 65.6
GCAACGCGAAAGCCTGGC ((.(.((....)).).)) | -6.76 | 30.8
AACCTGAAAAGGTT (((((....))))) | -20 | 45.5
GATAGTGGAAACATTATC ((((.((....)).)))) | -18.4 | 31
GGGCTTACGAAAGTACCC (((..(((....)))))) | -20.9 | 34.4
GTGGGTGGAAACATCCAC ((((.((....)).)))) | -32.4 | 53.5
GCATCGCGAAAGCATTGC (((..((....))..))) | -13.1 | 37.7
GGATCCCGAAAGGGGTCC (((.(((....))).))) | -39.3 | 65.8
GGCAGCTCGAAAGAGGCC (((..(((....)))))) | -17.4 | 47.3
GATTCCGAAAGGAAAATC ((((((....)))..))) | -14 | 32.3
GATCTCAATGAGATC ((((((...)))))) | -35.9 | 50.6
GGGTTACGAAAGTAGCCC (((.(((....))).))) | -45.7 | 59.6
GGCTTAACGAAAGTTGCC (((..(((....)))))) | -21.8 | 45.5
GATCGGCGTCCCGATC ((((((....)))))) | -40.3 | 55.4
GATCGGTGTACCGATC ((((((....)))))) | -36.3 | 65.8
GCTAAGCGAAAGCAAAGC (((..((....))..))) | -17.5 | 40.8
GCAATTCCGAAAGGATGC (((..(((....)))))) | -21.5 | 38
GCGTTTCAACGC ((((....)))) | -27.6 | 60.2
CGTACGGAAACGTCCACG ((((((....)))..))) | -12.1 | 30.2
GATCGAAGCATCGATC ((((((....)))))) | -35.8 | 51.2
GGTGTGGGAAACCGCATC (.((.((....)).)).) | -23.7 | 41.9

Sequence | folding enthalpy [1] [kcal/mol] | Tm [2] [°C]
GCTCCGGGAAACCAGAGC ((((.((....)).)))) | -31.9 | 47
GCGGGATCCGC ((((...)))) | -17.1 | 59.2
GCCAATGCGAAAGCAGGC (((..(((....)))))) | -21.7 | 53
GAAGCTGAAAAGCTTC ((((((....)))))) | -31.2 | 58.3
GATCGTGATTACGATC ((((((....)))))) | -38.8 | 56
GCGTTCGGACGC ((((....)))) | -25.4 | 53.5
GTCAACCCGAAAGGGGAC (((..(((....)))))) | -15 | 41.8
GGGATTCGAAAGAACCC (((.(((....)))))) | -25.5 | 47.1
GATCGGAAATCCGATC ((((((....)))))) | -44.8 | 54.5
GATCTCTGTTGAGATC ((((((....)))))) | -41 | 54.3
GCTGAGCGAAAGCGCTGC ((.(.((....)).).)) | -16.1 | 54.7
GGTCCTCGAAAGAGAACC (((.(((....))).))) | -32.2 | 46.8
GTCCGGCGAAAGCCAGAC (((.(((....))).))) | -27.5 | 50.7
GTGAATCGAAAGATCCAC (((.(((....))).))) | -27.7 | 43.4
GGGGAGGGAAACCTTCCC (((.(((....))).))) | -33 | 53.4
GGGTGAGGAAACTCGCCC (((.(((....))).))) | -34 | 57.4
GTCACCGGAAACAGTGAC (((((.(....).))))) | -32.4 | 44.9
GCCTTGCGAAAGCTATGC ((.(.((....)).).)) | -8.48 | 44.5
GATCGACAATTCGATC ((((((....)))))) | -42.5 | 49.2
GGGGCGGGAAACCGCTCC ((.((((....)))).)) | -19.8 | 66.9
GGCGACCGAAAGGTAGCC (((.(((....))).))) | -26.2 | 69
GTGCGCCCGAAAGGGCAC (((..(((....)))))) | -10.4 | 64.3
GCTCGGACGAAAGTCAGC (((..(((....)))))) | -12.3 | 39.1

Sequence | folding enthalpy [1] [kcal/mol] | Tm [2] [°C]
GCGCACGAAAGTGGTCGC ((((((....)))..))) | -13.8 | 53.4
GTCACCGAAAGGTCTGAC ((((((....)))..))) | -15.2 | 33.7
CGCCATCGGAAACGAGCG (((..(((....)))))) | -18.1 | 37
GCAGAGCGAAAGCGCCGC ((.(.((....)).).)) | -28.2 | 64
GTTCCCGAAAGGGCAAAC ((((((....)))..))) | -9.62 | 28.9
GCTGGGGGAAACCCTAGC (((.(((....))).))) | -36.2 | 53.2
GCTCCGCGAAAGCGTTGC ((..(((....)))..)) | -14.2 | 40.4
GATCCTAACAAGGATC ((((((....)))))) | -32.6 | 51.5
GGCCTCCGAAAGGAAGCC (((.(((....))).))) | -40.9 | 55.5
GTCTAGGCGAAAGCCGAC (((..(((....)))))) | -10.8 | 44.5
GCCTTCGAAAGAAGGGGC ((((((....)))..))) | -17.8 | 53.8
GATCTTCCGAAAGATC ((((((....)))))) | -29.7 | 43.2
GATCTTTGGCAAGATC ((((((....)))))) | -29 | 40
GCTGTCGGAAACGATAGC (((.(((....))).))) | -57.3 | 53.4
CGATGGCGGAAACGCTCG (((..(((....)))))) | -15.8 | 38.5
GCGTGGGGAAACCTGCGC (((..((....))..))) | -37 | 53.3
GCAGAGCGAAAGCAGTGC (((..((....))..))) | -15.1 | 45.8
GAGGATGGAAACGTCCTC (((((.(....).))))) | -34.9 | 49.6
CTGATGAAAATCAG (((((....))))) | -22 | 43.4
CGCGGGAAAGCCCGCG ((((((....)))))) | -37.1 | 68.1
GCAACTGCGAAAGCATGC (((..(((....)))))) | -13.5 | 40.2
GTGAACGGAAACGTTTGC (..((((....))))..) | -22.6 | 38.9
GCGTTCCGAAAGGATCGC (((.(((....))).))) | -35.4 | 61.6

Sequence | folding enthalpy [1] [kcal/mol] | Tm [2] [°C]
GATCGGGAACCCGATC ((((((....)))))) | -42.4 | 63.7
GCCTGCCCGAAAGGGGGC (((..(((....)))))) | -12.6 | 58.1
GCCCAGCGAAAGCCGCGC ((.(.((....)).).)) | -10.1 | 45.7
GCTCCGCGAAAGCGTGGC ((..(((....)))..)) | -15.7 | 50.1
GTCTCTGAAAAGAGAC ((((((....)))))) | -33.4 | 58.1
GGTTCCGAAAGGAATACC ((((((....)))..))) | -14.1 | 41.5
GCAATGCGAAAGCAAGGC ((..(((....)))..)) | -18.7 | 43.7
GCGGAGCCCCGC ((((....)))) | -10.7 | 55.8
GGATAGGGAAACCTATCC (((((((....))))))) | -47.9 | 56.8
GCCAACGAAAGTTGGGC ((((((....))).))) | -14.2 | 65.7
GTTCAGCGAAAGCTAAAC (((.(((....))).))) | -21.6 | 37.8
CGATACGGAAACGTTCG (((.(((....)))))) | -28.6 | 42.3
GATCACGATTGTGATC ((((((....)))))) | -33.2 | 56.6
GTATTGGAAACAATAC ((((((....)))))) | -26.9 | 46.5
GGCGGGACGAAAGTCGCC (((..(((....)))))) | -28.6 | 59.5
GGGTGCGAAAGCATACCC ((((((....)))..))) | -19.8 | 53.5
GCAGATGGAAACACCTGC ((((.((....)).)))) | -28.9 | 44.2
GTTGCAGGAAACTGTAGC (.(.(((....))).).) | -19.9 | 32.6
GATCGTTTTACGATC ((((((...)))))) | -40.8 | 60.1
GCAAAGCGAAAGCATTGC ((((.((....)).)))) | -21.1 | 58.9
GTACACGAAAGTGGGTAC ((((((....)))..))) | -14.9 | 37.4
GATCATTAGATGATC ((((((...)))))) | -29.2 | 44.4
GATCGTGCGAAAGCAATC (((..(((....)))))) | -6.96 | 23.5

Reference: the array DNA melting data of Ke et al. (doi:10.1101/2024.01.08.574731)
